Here are results for nine compounds from ChEMBL document CHEMBL1157948, “Triterpenoids from the resin of Styrax tonkinensis and their antiproliferative and differentiation effects in human leukemia HL-60 cells” (2006).

What all share (type): functional
The subject of assay [1] is HL-60. Briefly: Growth inhibition of human HL60 cells after 3 days by trypan blue method. In short, it runs like this: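 HL-60 cells grown in RPMI-1640 with 10% heat-inactivated FBS, 1 mM L-glutamine, penicillin/streptomycin. Log-phase cells seeded at 1 × 10⁵ cells/mL and exposed to a range of concentrations for 3 days, in triplicate. Total cells counted on a hemocytometer, with trypan blue marking nonviable cells. Growth inhibition taken relative to untreated control; IG₅₀ from regression of concentration-response data; mean ± SE of three independent experiments.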

In assay [2] the test system is HL-60. Briefly: Induction of cell differentiation of human HL60 cells after 3 days by NBT reduction method. The arrangement: concentration or dose not given beside the values. In short, it runs like this:
(§1)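 HL-60 cells in RPMI-1640 with 10% heat-inactivated FBS, seeded at 1 × 10⁵ cells/mL in log phase and treated 3 days at nontoxic concentrations. Differentiation scored by NBT reduction as percentage of NBT-positive cells among 200 counted; mean ± SE of three independent experiments.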

Assay [3] deals with HL-60. Briefly: Induction of cell differentiation of human HL60 cells at 100 uM after 3 days by NBT reduction method. In short, it runs like this:
as §1

Where only a bound is given, the exact number is not on record here.

In assay [1], `CC1(C)CC[C@]2(C(=O)O)CC[C@]3(C)C(=CC[C@@H]4[C@@]5(C)CCC(=O)C(C)(C)[C@@H]5[C@H](O)C[C@]43C)[C@@H]2C1` displayed an IG50 of 14.2 µM. In assay [2], the Activity is listed as less than 10%.
In turn, `CC1(C)CC[C@]2(C(=O)O)CC[C@]3(C)C(=CC[C@@H]4[C@@]5(C)CCC(=O)C(C)(C)[C@@H]5CC[C@]43C)[C@@H]2[C@@H]1O` registered an IG50 in assay [1] of 41 µM. For the same compound, the Activity in assay [2] is less than 10%.
In assay [1], `CC1(C)CC[C@]2(C(=O)O)CC[C@]3(C)C(=CC(=O)[C@@H]4[C@@]5(C)CC[C@H](O)C(C)(C)[C@@H]5[C@H](O)C[C@]43C)[C@@H]2C1` registered an IG50 of 99.4 µM. In assay [3], the Activity amounted to 44%.
Consider `CC1(C)CC[C@]23CC[C@]4(C)[C@@H](C(=O)C[C@@H]5[C@@]6(C)CC[C@H](O)C(C)(C)[C@@H]6CC[C@]54C)[C@@H]2[C@H]1OC3=O`, for which the IG50 in assay [1] stood at 51.2 µM. This compound showed an Activity in assay [2] of less than 10%.
Regarding `CC1(C)CC[C@@]23CC[C@]4(C)[C@@](OC2=O)([C@@H]3C1)[C@H]1O[C@H]1[C@@H]1[C@@]2(C)CCC(=O)C(C)(C)[C@@H]2[C@H](O)C[C@]14C`, the IG50 in assay [1] came to 41.8 µM. Also, in assay [2], the Activity is listed as less than 10%.
The corresponding values for `CC1(C)CC[C@@]23CC[C@]4(C)[C@@](OC2=O)([C@@H]3C1)[C@H]1O[C@H]1[C@@H]1[C@@]2(C)CC[C@H](O)C(C)(C)[C@@H]2[C@H](O)C[C@]14C` are 27.5 µM and less than 10%.
Consider `CC1(C)CC[C@]2(C(=O)O)CC[C@]3(C)C(=CC[C@@H]4[C@@]5(C)CC[C@H](O)C(C)(C)[C@@H]5CC[C@]43C)[C@@H]2C1` [OLEANOLIC_ACID], for which, in assay [1], the IG50 amounted to 8.9 µM. The compound further yielded an Activity in assay [2] of less than 10%.
With `CC1(C)CC[C@]2(C(=O)O)CC[C@]3(C)C(=CC[C@@H]4[C@@]5(C)CC[C@H](O)C(C)(C)[C@@H]5CC[C@]43C)[C@@H]2[C@@H]1O` [SIARESINOLIC ACID], the IG50 in assay [1] was 29 µM. In assay [2], this compound displayed an Activity of less than 10%.
The corresponding values for `CC1(C)CC[C@]2(C(=O)O)CC[C@]3(C)C(=CC[C@@H]4[C@@]5(C)CC[C@H](O)C(C)(C)[C@@H]5[C@H](O)C[C@]43C)[C@@H]2C1` [SUMARESINOLIC ACID] are 30.2 µM and less than 10%.
